From ChEMBL document CHEMBL2169874, “Design, synthesis, and pharmacological evaluation of novel hybrid compounds to treat sickle cell disease symptoms. part II: furoxan derivatives” (J Med Chem, 2012)
The source made the active and inactive calls. The rule behind the calls is not given here.

What was measured:
Mus musculus [1] = experiment: Mutagenicity in Swiss mouse assessed as micronucleated reticulocytes in peripheral blood at 100 mg/kg, po after 30 hrs by micronucleus test; assay type: toxicity, organism-based; parameters: dose 100 mg/kg, route oral; conditions: in vivo
In short: (§1)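 Swiss mice of both sexes (25−30 g), 10 per group, gavaged at 25, 50 or 100 mg/kg. Negative control: 1% CMC/0.2% Tween by gavage; positive control: cyclophosphamide 50 mg/kg ip. Blood collected 30 h later, slides prestained with acridine orange. 1000 reticulocytes scored per animal for micronucleated cells; mean with SD.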

K562 [2] = experiment: Upregulation of gamma-globin mRNA expression in human K562 cells at 100 uM after 96 hrs by qRT-PCR analysis relative to control; assay type: functional
In short: (§2)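 K562 cells in DMEM with 10% FBS, penicillin/streptomycin, 37 °C, 5% CO2, seeded at 1 × 10^7 cells/100 mL. Treated at 5−100 μM for 24, 48, 72 or 96 h. γ-globin mRNA by SYBR Green qRT-PCR, normalized to β-actin and GAPDH, vs vehicle control (DMSO, or water for HU). Mean ± SEM, n = 5; ANOVA with Dunnett's test.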

K562 [3] = experiment: Upregulation of gamma-globin mRNA expression in human K562 cells at 5 uM after 24 to 96 hrs by qRT-PCR analysis relative to control; assay type: functional, cell-based; in short: as §2
Mus musculus [4] = experiment: Antinociceptive activity in Swiss albino mouse assessed as inhibition of acetic-acid induced abdominal constriction at 100 umol/kg, po administered 1 hr prior to acetic-acid challenge measured after 10 mins relative to vehicle-treated control; assay type: functional; conditions: Abdomen
In short: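 Mice dosed orally at 100 μmol/kg as a suspension in 5% arabic gum in saline. 0.6% acetic acid (0.1 mL/10 g) given ip 1 h later. Starting 10 min after injection, constrictions per animal counted for 20 min. Vehicle controls received an equal volume. Expressed as % inhibition vs vehicle group; mean ± SEM, 10 animals per group; Student's t test.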

Mus musculus [5] = experiment: Mutagenicity in Swiss mouse assessed as micronucleated reticulocytes in peripheral blood at 25 mg/kg, po after 30 hrs by micronucleus test; assay type: toxicity, organism-based; parameters: dose 25 mg/kg, route oral; conditions: in vivo; in short: as §1
Mus musculus [6] = experiment: Mutagenicity in Swiss mouse assessed as micronucleated reticulocytes in peripheral blood at 50 mg/kg, po after 30 hrs by micronucleus test; assay type: toxicity, organism-based; parameters: dose 50 mg/kg, route oral; conditions: in vivo; in short: as §1
[7] = Induction of nitrite release at 10^-4 M after 1 hr by Griess method in presence of L-cysteine; assay type: physicochemical; conditions: 100 µM
K562 [8] = experiment: Upregulation of gamma-globin mRNA expression in human K562 cells at 5 uM after 96 hrs by qRT-PCR analysis relative to control; assay type: functional; in short: as §2
K562 [9] = experiment: Upregulation of beta-soluble guanilate cyclase mRNA expression in human K562 cells at 5 and 30 uM from 24 to 96 hrs by qRT-PCR analysis relative to control; assay type: functional, cell-based
In short: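 K562 cells in DMEM with 10% FBS, penicillin/streptomycin, 37 °C, 5% CO2, seeded at 1 × 10^7 cells/100 mL. Treated at 5 or 30 μM for 24, 48, 72, 96 h. β-sGC mRNA by SYBR Green qRT-PCR, normalized to β-actin and GAPDH, vs DMSO control. Mean ± SEM, n = 5; Mann−Whitney test.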

K562 [10] = experiment: Upregulation of gamma-globin mRNA expression in human K562 cells at 5 uM after 24 hrs by qRT-PCR analysis relative to control; assay type: functional, cell-based; in short: as §2

Row | Activity [7] | SMILES | inhibition (Mus musculus [4]) | also measured
1 | – | NC(=O)NO [HYDROXYUREA] | inactive | Activity (Mus musculus [1]): 33.7; fold change (FC) (K562 [2]): 1.77; Activity (K562 [3]): inactive; Activity (Mus musculus [5]): 9.9; Activity (Mus musculus [6]): 15
2 | 28.2% | O=C(NCCOc1no[n+]([O-])c1S(=O)(=O)c1ccccc1)c1ccc(N2C(=O)c3ccccc3C2=O)cc1 | inactive | –
3 | 13.2% | O=C(OCc1c(-c2ccccc2)no[n+]1[O-])c1cccc(N2C(=O)c3ccccc3C2=O)c1 | inactive | –
4 | 9.5% | O=C1c2ccccc2C(=O)N1CCOc1c(S(=O)(=O)c2ccccc2)no[n+]1[O-] | – | fold change (FC) (K562 [8]): 2.8; Activity (Mus musculus [1]): 6.7; Activity (K562 [9]): inactive; inhibition in vivo at 100 µmol/kg (Mus musculus [4]): 43%; Activity (Mus musculus [5]): 4; Activity (Mus musculus [6]): 5.5; Activity (K562 [10]): Active
5 | 10.6% | O=C(OCc1c(-c2ccccc2)no[n+]1[O-])c1cc(N2C(=O)c3ccccc3C2=O)ccc1O | inactive | –
6 | 14.8% | O=C1c2ccccc2C(=O)N1Cc1c(-c2ccccc2)no[n+]1[O-] | inactive | –
7 | 28.1% | O=C1c2ccccc2C(=O)N1c1ccc(S(=O)(=O)NCCOc2no[n+]([O-])c2S(=O)(=O)c2ccccc2)cc1 | – | inhibition in vivo at 100 µmol/kg (Mus musculus [4]): 36%
8 | 9.7% | O=C(OCc1c(-c2ccccc2)no[n+]1[O-])c1ccccc1N1C(=O)c2ccccc2C1=O | inactive | –
9 | – | Cc1c(N(C)CS(=O)(=O)O)c(=O)n(-c2ccccc2)n1C | Active | –

Row | SMILES | Activity [7] | inhibition (Mus musculus [4]) | also measured
10 | O=[N+]([O-])O[C@H]1CO[C@H]2[C@@H]1OC[C@H]2O[N+](=O)[O-] [ISOSORBIDE DINITRATE] | 11.6% | – | –
